# Experimental data as given in PMC5598529 (Toxicology Reports, 2014).
# “Also recorded” adds a separate entry of the source.
# Experiments:
# Format in all cases: cell-based, human
# Caco-2 cell monolayer [1] = assay: Transepithelial electrical resistance; conditions: for TEER (J10), direction of effect: 1-25 μM, 10 days, vs control; for TEER (J10), concentration given for the effect: day 10
# Outline: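 Caco-2 were grown on collagen-coated Transwells (2.5 × 10^5 cells/well) for 4 days. They were then exposed apically and basolaterally to 1, 5, 10 or 25 μM test compound or 0.1% DMSO, renewed every 2 days. Resistance was measured at days 0, 3, 7 and 10 and expressed in Ω cm2. Mean ± SEM of 3 independent experiments, each in triplicate.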
# Caco-2 cells [2] = assay: Intracellular ROS; conditions: 6 h exposure, p < 0.05; for H2O2 production, direction of effect: 25 or 100 μM, vs control
# Outline: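 Cells were plated at 5 × 10^4/well and grown 48 h in 10% FBS medium, then washed with PBS. They were exposed for 6 h at 37 °C to 25 or 100 μM test compound in HBSS containing 5 μM H2-DCFDA; controls had 0.025% DMSO. After PBS washes, fluorescence was read at ex 485/em 530 nm.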
# [3] = system: phospho-Akt (Ser473) in Caco-2 cells; assay: Western blot analysis of Akt; conditions: 25 μM, compared to control
# Outline: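 Cells at 1.5 × 10^5/well were exposed 20 h after seeding to 25 μM of each test compound or the mixture for 10 days. Lysis was in RIPA with protease and phosphatase inhibitors. 25 μg protein was resolved by SDS-PAGE and blotted to nitrocellulose. Blots were probed overnight at 4 °C with anti-phospho-Akt Ser473 (1/2000) and anti-Akt1/2/3 (1/1000), then detected with 800 nm infrared-dye secondaries and quantified by relative fluorescence. Three independent experiments.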
# Caco-2 cell monolayer [4] = assay: Phenol red diffusion; conditions: 1-25 μM, day 10, vs control
# Outline: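 Monolayers were grown on collagen-coated Transwells (2.5 × 10^5 cells/well) for 4 days. Then 1, 5, 10 or 25 μM test compound or 0.1% DMSO was added to both compartments in 4% FBS medium, renewed every 2 days. At day 10, phenol red medium was placed apically and phenol red-free medium basolaterally. Apical-to-basolateral diffusion over 4 h was read at 560 nm and expressed as percent diffusion.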
# [5] = system: catalase (CAT) activity in Caco-2 cells; assay: Antioxidant enzyme assay: catalase; conditions: 10 days, 1, 5, 10 and 25 μM, vs control
# Outline: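 Cells at 1.5 × 10^5/well were exposed next day to 1–25 μM test compound or vehicle, renewed every 48 h. At day 10 they were sonicated in 50 mM phosphate pH 7 with 1 mM EDTA. Catalase was measured in the 105,000 × g (1 h, 4 °C) supernatant as H2O2 decomposition followed at 240 nm for 30 s. Specific activity is given as % of control.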
# Caco-2 cells [6] = assay: MTT cell viability assay; conditions: for concentration at which impact on viability appeared: appeared later (J7); for Cell viability (J10), concentration given for the effect: day 10, p < 0.05; for concentration at which toxicity was observed: 3 days-period of exposure
# Outline: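 Caco-2 (passage 25–39) were seeded at 5 × 10^4/well. After 20 h they received 0.1–100 μM test compound, alone or as an equimolar mixture, in 4% FBS medium, renewed every 48 h, for 3, 7 and 10 days. MTT (0.5 mg/ml in RPMI) was added for 4 h at 37 °C and stopped with SDS/NaOH. Absorbance was read at 570/690 nm as % of DMSO control; EC50 was taken from the dose–response curve. Three experiments, each in quadruplicate.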
# [7] = system: Alkaline phosphatase activity in Caco-2 cells; assay: Alkaline phosphatase assay for cell differentiation; conditions: for ALP activity (J10), direction of effect: 1-25 μM, 10 days, vs control, p < 0.01; for ALP activity (J10), concentration given for the effect: day 10, p < 0.01
# Outline: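 Caco-2 seeded at 1.125 × 10^5 cells/well and treated next day with 1, 5, 10 or 25 μM of test compound, or 0.1% DMSO vehicle, for 10 days in 4% FBS medium, renewed every 48 h. Cells were scraped into cold 50 mM Tris pH 7.5 and needle-homogenised. Lysate ALP hydrolysed pNPP over 30 min at pH 10.4, 37 °C; p-nitrophenol read at 405 nm, per mg protein, as % of control.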
# Caco-2 cells [8] = assay: Lipid peroxidation measurement; conditions: 48 h exposure; for Lipid peroxidation, concentration given for the effect: p < 0.01; for TBARS level with respect to control: 25 μM
# Outline: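 Cells were seeded at 1.25 × 10^5/well and exposed for 48 h to 25 or 100 μM test compound. Culture medium was mixed with HCl and TBA buffer, heated 10 min at 95 °C, ice-cooled and extracted with n-butanol. Absorbance was read at 532 nm. MDA equivalents were calculated from a TMOP calibration curve.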
# Caco-2 cells [9] = assay: Detection of apoptosis and necrosis by Hoechst 33342 and PI staining; conditions: 25 μM, 48 h; for Percent of necrosis in treated vs control cells: ratio of percentage of necrotic cells in treated versus untreated cells
# Outline: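 Cells were seeded at 1.25 × 10^5/well. After 20 h they received 25 μM test compound, alone or as an equimolar mixture, for 48 h. They were stained with Hoechst 33342 (5 μg/ml) plus PI (1 μg/ml) for 30 min at 37 °C in the dark, then washed. Normal, apoptotic and necrotic cells were counted in four random fields per well. Three independent experiments, each in triplicate.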
# [10] = system: superoxide dismutase (SOD) activity in Caco-2 cells; assay: Antioxidant enzyme assay: superoxide dismutase; conditions: 10 days, 1, 5, 10 and 25 μM, vs control
# Outline: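 Supernatant at 105,000 × g from sonicated Caco-2 was used, after 10 days' exposure to 1–25 μM test compound or vehicle. Superoxide came from xanthine–xanthine oxidase, and inhibition of NBT reduction was followed kinetically at 560 nm for 5 min over several protein amounts. One unit inhibits formazan formation by 50%. Specific activity is given as % of control.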
# [11] = system: glutathione peroxidase (GPx) activity in Caco-2 cells; assay: Antioxidant enzyme assay: glutathione peroxidase; conditions: 10 days, 1, 5, 10 and 25 μM, vs control
# Outline: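 GPx activity was measured in Caco-2 exposed to 1–25 μM test compound or vehicle for 10 days. Cells were sonicated in 50 mM phosphate pH 7 with 1 mM EDTA and the 105,000 × g supernatant was used. The assay was coupled to glutathione reductase with H2O2 and NADPH, and NADPH loss was followed at 340 nm. Specific activity is given as % of control.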
# Caco-2 cells [12] = assay: Observation of morphologic changes; conditions: 25 μM, 72 h, phase contrast microscopy
# Outline: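 Cells were seeded at 1.125 × 10^5/well and grown 20 h. They were then exposed to 25 μM test compound for 72 h and morphology was examined by phase-contrast microscopy.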
SMILES,"TEER (J10), direction of effect (Caco-2 cell monolayer [1])","TEER (J10), concentration given for the effect (Caco-2 cell monolayer [1]) [µM]","H2O2 production, concentration given for the effect (Caco-2 cells [2]) [µM]",level of phospho-Akt (Ser473) [3],"Apparent permeability (J10) (phenol red diffusion), direction of effect (Caco-2 cell monolayer [4])",CAT activity [5],concentration at which impact on viability appeared (Caco-2 cells [6]) [µM],"Cell viability (J10), concentration given for the effect (Caco-2 cells [6]) [µM]","ALP activity (J10), direction of effect [7]","ALP activity (J10), concentration given for the effect [7] [µM]","Lipid peroxidation, concentration given for the effect (Caco-2 cells [8]) [µM]",Percent of necrosis in treated vs control cells (Caco-2 cells [9]),"H2O2 production, direction of effect (Caco-2 cells [2])",SOD activity [10],GPx activity [11],concentration at which toxicity was observed (Caco-2 cells [6]) [µM],morphological changes / cell density (Caco-2 cells [12]),TBARS level with respect to control (Caco-2 cells [8]) [%],further results
"CC1(C)[C@H](C(=O)O[C@H](C#N)c2cccc(Oc3ccccc3)c2)[C@@H]1/C=C(\Cl)C(F)(F)F (racemic) [LCT, lambda-cyhalothrin]",significant increase,25,100,greatest impact,decrease of membrane permeability,increase,1,1,increased its activity,1,100,,,,,,,,
"CC1(C)[C@H](C(=O)O[C@H](C#N)c2cccc(Oc3ccccc3)c2)[C@@H]1C=C(Br)Br [DTM, deltamethrin]",significant increase,10,25,,decrease of membrane permeability,increase,8,8,increased its activity,1,100,2.7,strongest effect,,,,,,
"COP(=S)(OC)Oc1ccc([N+](=O)[O-])c(C)c1 [FNT, fenitrothion]",net decrease,10,25,,increase of the apparent permeability,,,5,decreased ALP activity,5,25,4.4,strongest effect,increase,increase,1,reduction of cell density,167.66,
"N#Cc1nn(-c2c(Cl)cc(C(F)(F)F)cc2Cl)c(N)c1[S+]([O-])C(F)(F)F (stereo not shown) [FPN, fipronil]",failed to produce a clear and noticeable change,,100,reduced level; also recorded: greatest impact,,,5,5,decreased ALP activity,10,25,3.2,strongest effect,,increase,,reduction of cell density,192.45,"apoptotic cells (Caco-2 cells [9]; vs control): huge increased; percentage of necrotic cells (Caco-2 cells [9]; vs control): increased to a lesser extent; EC50 (Caco-2 cells [6]; Caco-2 cells, 10 days exposure, 0.1-100 μM, mean ± SEM): 18.1 ± 0.5 µM"
"O=C(NC(=O)c1c(F)cccc1F)Nc1cc(Cl)c(F)c(Cl)c1F [TBZ, teflubenzuron]",net decrease,5,100,,increase of the apparent permeability,no change,,5,increased its activity,5,25,3.8,,no change,no change,5,,,
